# According to article PMC3346155 (Drug Design, Development and Therapy, 2012):
# Entries after “also recorded” stand apart in the source; their conditions may differ. *1 amine or outer side, *2 acyl side, *3 side chain or, on linkers, in order; H or OH if unused. Where a SMILES comes first, the peptide text is derived from it. Side-chain parts run from the residue outwards. [ ]: non-standard residue; d: D form. The star is where a group is joined. Ethylenediamine = C(CN[*:2])N[*:1]; Hyp = O=C(O)[C@@H]1C[C@@H](O)CN1; Phg = N[C@H](C(=O)O)c1ccccc1; CO = O=C([*:1])[*:2]; Bn = c1ccc(C*)cc1
# What was measured:
# [1] = test system: human sst4; details: read-out: IC50, binding affinity to sst4, mean ± SEM; cited from earlier work
# [2] = Blood glucose levels after a single subcutaneous dose in healthy volunteers; format: in vivo, human
# Procedure, shortened: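 Healthy males aged 18–40 received one s.c. dose (1–1200 μg) or placebo between 8 and 9 am, about 1 h after a light standardized meal. Blood glucose was measured by the central standard laboratory panel at these times: pre-breakfast before dosing; before and 60 min after a standard lunch on Day –1 and Day 1; 2 h post-dose; and 23 h post-dose on Day 2.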
# [3] = test system: human sst3; details: cited from earlier work; for IC50: read-out: IC50, binding affinity to sst3, human sst3, mean ± SEM
# [4] = test system: human sst1; details: cited from earlier work; for IC50: read-out: IC50, binding affinity to sst1, human sst1, mean ± SEM
# [5] = Plasma pharmacokinetics after a single subcutaneous dose in healthy volunteers; format: in vivo, human
# Procedure, shortened: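 Single s.c. dose in healthy males. Blood was drawn by venipuncture or forearm cannula up to 144 h post-dose and centrifuged to plasma. Drug was quantified by validated radioimmunoassay (LLOQ 0.03 ng/mL); values below the LLOQ were set to zero. Parameters came from non-compartmental analysis, reported as median (range) for tmax and mean ± SD otherwise. Dose proportionality was tested by a log-dose versus log-parameter linear model.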
# [6] = compared with octreotide; cited from earlier work
# [7] = test system: human sst5; details: cited from earlier work; for IC50: read-out: IC50, binding affinity to sst5, human sst5, mean ± SEM
# [8] = test system: human sst2; details: cited from earlier work; for IC50: read-out: IC50, binding affinity to sst2, human sst2, mean ± SEM
# [9] = test system: GHRH-stimulated GH secretion; test: GHRH stimulation test, GH suppression in healthy volunteers; format: in vivo, human; details: for Emax, maximum GH reduction: value ± standard error
# Procedure, shortened: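 The GHRH stimulation test ran on Day –1 and Day 1. A 1 μg/kg GHRH bolus was given about 3 h after the s.c. dose. Plasma GH was sampled at −60 and 0 min and up to 120 min after GHRH, and measured by chemiluminescence assay (LLOQ 0.06 ng/mL).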
# [10] = Safety and tolerability of a single subcutaneous dose in healthy volunteers; format: in vivo, human
# Procedure, shortened: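 Randomized, double-blind, placebo-controlled ascending single s.c. doses; cohorts had 4–8 active and 2 placebo subjects. Subjects were confined from about 36 h pre-dose until 48-h safety results were available, with follow-up over 7 days. AEs came from self-report, investigator questioning, examination or laboratory tests. Laboratory abnormalities counted as AEs only if symptomatic or treated. SAEs were recorded until 4 weeks after the trial. Laboratory tests were run centrally, with descriptive statistics.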
# [11] = male, human, plasma, sc, 2.5 ug
# [12] = male, human, plasma, sc, 100 ug
# [13] = male, human, plasma, sc, 200 ug
# [14] = male, human, plasma, sc, 300 ug
# [15] = male, human, plasma, sc, 600 ug
# [16] = male, human, plasma, sc, 1200 ug
# [17] = single s.c. dose, across dose levels, healthy male volunteers
# [18] = single s.c. dose 1200 μg, n = 6
compound,measurement,setting,value
NCCCC[C@@H]1NC(=O)[C@@H](Cc2c[nH]c3ccccc23)NC(=O)[C@H](c2ccccc2)NC(=O)[C@@H]2C[C@@H](OC(=O)NCCN)CN2C(=O)[C@H](Cc2ccccc2)NC(=O)[C@H](Cc2ccc(OCc3ccccc3)cc2)NC1=O [Pasireotide] (cyclo([Hyp]([CO-Ethylenediamine])[Phg][dW]KY(Bn)F)),IC50,[1],> 1000 nM
same,glucose values,"[2]; all dose groups, twenty-three hours after the injection",normal for all groups
same,blood glucose levels,"[2]; doses between 200 μg and 1200 μg, 2–6 hours after administration, resolved by 23 hours post-dosing",Transient elevations in blood glucose levels
same,glucose levels,"[2]; single s.c. dose 600 μg and 1200 μg, six hours after administration",higher than those of placebo recipients
same,higher binding affinity for sst3 compared with octreotide,[3]; ratio versus octreotide,5 fold
same,higher binding affinity for sst1 compared with octreotide,[4]; ratio versus octreotide,30 fold
same,IC50,[4],9.3 ± 0.1 nM
same,AUC(0-t),[5]; [11],0.11 ± 0.09 ng·h/mL
same,Cmax,[5]; [11],0.06 ± 0.01 ng/mL
same,Tmax,[5]; [11],15 min
same,AUC(0-t),"[5]; male, human, plasma, sc, 10 ug",0.66 ± 0.25 ng·h/mL
same,Cmax,"[5]; male, human, plasma, sc, 10 ug",0.24 ± 0.06 ng/mL
same,Tmax,"[5]; male, human, plasma, sc, 10 ug",15 min
same,Vd/F,"[5]; male, human, plasma, sc, 10 ug",38.1 L
same,AUC(0-t),"[5]; male, human, plasma, sc, 30 ug",2.78 ± 1.02 ng·h/mL
same,Cmax,"[5]; male, human, plasma, sc, 30 ug",0.72 ± 0.17 ng/mL
same,Tmax,"[5]; male, human, plasma, sc, 30 ug",15 min
same,Vd/F,"[5]; male, human, plasma, sc, 30 ug",105 ± 5.7 L
same,half-life,"[5]; male, human, plasma, sc, 30 ug",444 ± 132 min
same,AUC(0-inf),[5]; [12],9.59 ± 2.44 ng·h/mL
same,AUC(0-t),[5]; [12],9.1 ± 2.37 ng·h/mL
same,CL/F,[5]; [12],183 mL/min
same,Cmax,[5]; [12],2.23 ± 0.45 ng/mL
same,Tmax,[5]; [12],30 min
same,Vd/F,[5]; [12],131 ± 41 L
same,AUC(0-inf),[5]; [13],17.5 ± 3.82 ng·h/mL
same,AUC(0-t),[5]; [13],16.8 ± 3.65 ng·h/mL
same,CL/F,[5]; [13],198 mL/min
same,Cmax,[5]; [13],3.73 ± 0.9 ng/mL
same,Tmax,[5]; [13],22.8 min
same,Vd/F,[5]; [13],162 ± 33.9 L
same,AUC(0-inf),[5]; [14],27.1 ± 6.98 ng·h/mL
same,AUC(0-t),[5]; [14],26 ± 6.87 ng·h/mL
same,CL/F,[5]; [14],198 mL/min
same,Cmax,[5]; [14],4.71 ± 1.79 ng/mL
same,Tmax,[5]; [14],22.8 min
same,Vd/F,[5]; [14],180 ± 44.3 L
same,AUC(0-inf),[5]; [15],78.6 ± 12.3 ng·h/mL
same,AUC(0-t),[5]; [15],75.6 ± 11.2 ng·h/mL
same,CL/F,[5]; [15],130 mL/min
same,Cmax,[5]; [15],15.6 ± 3.25 ng/mL
same,Tmax,[5]; [15],30 min
same,Vd/F,[5]; [15],464 ± 440 L
same,AUC(0-inf),[5]; [16],93.6 ± 13.6 ng·h/mL
same,AUC(0-t),[5]; [16],90.4 ± 13.2 ng·h/mL
same,CL/F,[5]; [16],218 mL/min
same,Cmax,[5]; [16],22.2 ± 5.53 ng/mL
same,Tmax,[5]; [16],30 min
same,Vd/F,[5]; [16],1190 ± 1570 L
same,half-life,[5]; [16],546 ± 126 min
same,partial AUC in the γ phase as contribution to total AUC∞,"[5]; single s.c. dose, 600 μg and 1200 μg, healthy male volunteers",< 15%
same,Tmax,[5]; [17],15 to 30 min
same,"t½,β (effective elimination half-life), mean",[5]; [17],420 to 660 min
same,"Vz/F, mean value","[5]; single s.c. dose, low doses (10 μg), healthy male volunteers",40 L
same,metabolic stability,[6],greater metabolic stability than octreotide
same,higher binding affinity for sst5 than endogenous somatostatin,[7]; ratio versus endogenous somatostatin,2 fold
same,higher binding affinity for sst5 compared with octreotide,[7]; ratio versus octreotide,39 fold
same,IC50,[7],0.16 ± 0.01 nM
same,lower affinity for sst2 compared with octreotide,[8]; ratio versus octreotide,2.6 times
same,IC50,[8],1 ± 0.1 nM
same,"Emax, maximum GH reduction",[9]; non-linear Emax model for GH AUC ratio versus Cavg,0.99 ± 0.03
same,"Emax, maximum GH reduction",[9]; non-linear Emax model for GH AUC ratio versus dose,1.00 ± 0.00
same,GH suppression,[9]; single pasireotide doses between 200 μg and 1200 μg s.c.,79%–96%
same,decrease in GH AUC2h,[9]; single s.c. dose 30–100 μg,approximately 45%
same,reduction in GH AUC2h,[9]; single s.c. doses between 1 μg and 10 μg,No reduction
same,AEs considered related to the study drug,"[10]; observed in the 1200 μg dose group only, of a total of 12 AEs in the study",eight
same,increased lipase level,"[10]; one subject, single s.c. dose 10 μg, 48 hours post-dose, normal range 23–300 U/L",523 U/L
same,subjects who experienced at least one AE,[10]; [18],6 subjects
same,subjects who experienced nausea,[10]; [18],five
same,"deaths, serious adverse events, clinically significant changes in laboratory values, vital signs or ECG","[10]; single s.c. dose 1–1200 μg, any dose, healthy male volunteers","no serious adverse events observed at any dose; also recorded: no reports of death, SAEs, or clinically significant changes in laboratory values, vital signs or ECG parameters"
same,tolerability,"[10]; single s.c. dose 1–1200 μg, healthy male volunteers",generally well tolerated
same,maximum tolerable dose,"[10]; single s.c. dose, tested range 1–1200 μg, healthy male volunteers",not established within the tested range
Lanreotide [reference compound],IC50,[1],230 ± 40 nM
same,IC50,[3],14 ± 9 nM
same,IC50,[4],180 ± 20 nM
same,IC50,[7],17 ± 5 nM
same,IC50,[8],0.54 ± 0.08 nM
Octreotide [reference compound],IC50,[1],> 1000 nM
same,IC50,[3],7.1 ± 1.4 nM
same,IC50,[4],280 ± 80 nM
same,IC50,[7],6.3 ± 1 nM
same,IC50,[8],0.38 ± 0.08 nM
